Here are results for 2 compounds from ChEMBL document CHEMBL4004807 (J Med Chem, 2017).

Each structure is given as a SMILES string. Active and inactive are the calls of the source. No cut-off for these calls is given here.

Data set [1] has as its system Plasma. Nature of the data set: Drug metabolism in po dosed rat plasma assessed as ralinepag formation. In kind it is ADME, organism-based. The note with it: in vivo.
A short description of data set [2]: Drug level in bile-duct cannulated rat bile treated with 2-(((1r,4r)-4-(((4-chlorophenyl)(phenyl)carbamoyloxy)methyl)cyclohexyl)methoxy)acetic acid. In kind it is ADME. The note with it: in vivo.
Data set [3] can be described thus: Drug degradation in simulated gastric fluid after 3 hrs. The method in brief:
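Incubated in simulated gastric fluid at room temperature for 3 h; conversion to parent monitored.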

In data set [4] the test system is Plasma. Nature of the data set: Drug level in bile-duct cannulated rat plasma treated with 2-(((1r,4r)-4-(((4-chlorophenyl)(phenyl)carbamoyloxy)methyl)cyclohexyl)methoxy)acetic acid. In kind it is ADME, cell-free.
For data set [5], the system named is Rattus norvegicus. Nature of the data set: Inhibition of hypertrophic response in Sprague-Dawley rat monocrotaline model of pulmonary arterial hypertension assessed as reduction of MCT-induced increase in pulmonary vessel wall thickness at 30 mg/kg administered via oral gavage twice daily for 21 consecutive days starting 24 hrs after monocrotaline challenge by morphometric analysis. In kind it is functional, organism-based. The method in brief: (§1)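 Male rats given 60 mg/kg monocrotaline sc on day 1 (sham: saline) under 30 mg/kg ip pentobarbital; from next day for 20 days dosed by oral gavage twice daily at 10 or 30 mg/kg in 20% HPBCD in saline (vehicle control). Day 21: RV/(LV+S) weights; mPAP via catheter under 60 mg/kg pentobarbital (30 mg/kg group, n = 5); H&E lung sections, 5 animals/group.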

For data set [6], the system named is Rattus norvegicus. Nature of the data set: Inhibition of right ventricle hypertrophic response in Sprague-Dawley rat monocrotaline model of pulmonary arterial hypertension assessed as reduction of MCT-induced increase in ratio of right ventricular weight to left ventricle plus septum weight administered via oral gavage twice daily for 21 consecutive days starting 24 hrs after monocrotaline challenge. Type of data set: functional. The method in brief:
as §1

The nature of data set [7]: Volume of distribution at steady state in Beagle dog at 0.2 mg/kg, iv. Type of data set: ADME, organism-based, Canis lupus familiaris. The note with it: in vivo.
Data set [8] relates to Rattus norvegicus. As to the kind of experiment: Unbound Cmax in Sprague-Dawley rat at 10 mg/kg, po administered via gavage as single dose. The conditions noted are these: in vivo. In kind it is ADME, organism-based.
In data set [9] the target is T1, Prostaglandin E2 receptor EP3 subtype (Homo sapiens, UniProt P43115).
T1 sequence (P43115 whole entry): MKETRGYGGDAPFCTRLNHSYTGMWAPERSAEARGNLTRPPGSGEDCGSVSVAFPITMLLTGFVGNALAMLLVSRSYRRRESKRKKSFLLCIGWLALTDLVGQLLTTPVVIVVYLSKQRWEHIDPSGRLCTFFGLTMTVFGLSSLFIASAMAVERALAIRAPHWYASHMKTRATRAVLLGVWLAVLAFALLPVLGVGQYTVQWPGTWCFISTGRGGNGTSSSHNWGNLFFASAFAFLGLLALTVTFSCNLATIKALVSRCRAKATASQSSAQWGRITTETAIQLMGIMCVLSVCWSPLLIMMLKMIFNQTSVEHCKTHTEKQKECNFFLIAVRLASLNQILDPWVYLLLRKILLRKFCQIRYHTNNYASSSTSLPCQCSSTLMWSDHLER
As to the kind of experiment: Agonist activity at recombinant human EP3v6 receptor expressed in melanophores assessed as induction of pigment redistribution up to 10 uM after 90 mins. The conditions noted are these: 1.5 h. In short, it runs like this:
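Melanophores electroporated with 20 μg human EP3v6 plasmid per 400 μL cells, grown 48 h at 27 °C. Assay buffer 0.7× PBS pH 7.3 with 20 nM melatonin to aggregate pigment, 90 min at room temperature, 650 nm baseline; compounds added (10-point, 5-fold dilutions, top 10 μM final), 90 min room temperature, absorbance reread.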

Data set [10] in a line: Total clearance in Sprague-Dawley rat plasma at 2 mg/kg, iv or 10 mg/kg, po. In kind it is ADME, organism-based.
Data set [11] in a line: Drug uptake in bile-duct cannulated rat urine. Type of data set: ADME. The note with it: in vivo.
Data set [12] can be described thus: Drug uptake in bile-duct cannulated rat bile. Type of data set: ADME. The conditions noted are these: in vivo.
The test system of data set [13] is Plasma. As to the kind of experiment: Drug metabolism in bile-duct cannulated rat plasma assessed as 2-(2-(((1r,4r)-4-(((4-chlorophenyl)(4-hydroxyphenyl)carbamoyloxy)methyl)cyclohexyl)methoxy)acetoxy)ethanesulfonic acid formation. Type of data set: ADME, cell-free.
Data set [14] concerns the target Prostaglandin E2 receptor EP4 subtype (Homo sapiens) (UniProt P35408). As to the kind of experiment: Agonist activity at recombinant human EP4 receptor expressed in CHO-K1 cells assessed as increase in intracellular cAMP level up to 10 uM after 1 hr incubation by HTRF method. Type of data set: functional, cell-based.
Data set [15] can be described thus: Volume of distribution at steady state in cynomolgus monkey at 0.1 mg/kg, iv. Type of data set: ADME, organism-based, Macaca fascicularis. The conditions noted are these: in vivo.
The subject of data set [16] is Plasma. Nature of the data set: Drug metabolism in bile-duct cannulated rat plasma assessed as 2-(((1r,4r)-4-(((4-chlorophenyl)(4-hydroxyphenyl)carbamoyloxy)methyl)cyclohexyl)methoxy)acetic acid formation. In kind it is ADME, cell-free.
The subject of data set [17] is Plasma. Nature of the data set: Drug uptake in bile-duct cannulated rat plasma. In kind it is ADME, cell-free.
The nature of data set [18]: Drug metabolism in bile-duct cannulated rat bile assessed as 2-(2-(((1r,4r)-4-(((4-chlorophenyl)(phenyl)carbamoyloxy)methyl)cyclohexyl)methoxy)acetoxy)ethanesulfonic acid formation. In kind it is ADME.
Data set [19] relates to Rattus norvegicus. As to the kind of experiment: Cardioprotective effect in Sprague-Dawley rat monocrotaline model of pulmonary arterial hypertension assessed as reduction of MCT-induced increase of pulmonary arterial pressue at 30 mg/kg administered via oral gavage twice daily for 21 consecutive days starting 24 hrs after monocrotaline challenge. In kind it is functional, organism-based. In short, it runs like this: as §1

Data set [20] deals with Prostaglandin E2 receptor EP2 subtype (Homo sapiens) (UniProt P43116). Nature of the data set: Agonist activity at recombinant human EP2 receptor expressed in CHO-K1 cells assessed as increase in intracellular cAMP level up to 10 uM after 1 hr incubation by HTRF method. In kind it is functional, cell-based.
Data set [21] has as its system Rattus norvegicus. Nature of the data set: AUC (0 to infinity) in Sprague-Dawley rat at 10 mg/kg, po. In kind it is ADME, organism-based. On the set-up: dose 10 mg/kg, route oral, time infinity. The note with it: in vivo. In short, it runs like this:
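Sprague-Dawley rats, single oral dose of 10.0 mg/kg; AUC0-inf from plasma concentrations.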

Data set [22] in a line: Total clearance in Beagle dog at 0.2 mg/kg, iv. Type of data set: ADME, organism-based, Canis lupus familiaris. The conditions noted are these: in vivo.
A short description of data set [23]: Total clearance in cynomolgus monkey at 0.1 mg/kg, iv. Type of data set: ADME, organism-based, Macaca fascicularis. The note with it: in vivo.

Prostaglandin E2 receptor EP4 subtype (Homo sapiens), sequence (P35408 whole entry): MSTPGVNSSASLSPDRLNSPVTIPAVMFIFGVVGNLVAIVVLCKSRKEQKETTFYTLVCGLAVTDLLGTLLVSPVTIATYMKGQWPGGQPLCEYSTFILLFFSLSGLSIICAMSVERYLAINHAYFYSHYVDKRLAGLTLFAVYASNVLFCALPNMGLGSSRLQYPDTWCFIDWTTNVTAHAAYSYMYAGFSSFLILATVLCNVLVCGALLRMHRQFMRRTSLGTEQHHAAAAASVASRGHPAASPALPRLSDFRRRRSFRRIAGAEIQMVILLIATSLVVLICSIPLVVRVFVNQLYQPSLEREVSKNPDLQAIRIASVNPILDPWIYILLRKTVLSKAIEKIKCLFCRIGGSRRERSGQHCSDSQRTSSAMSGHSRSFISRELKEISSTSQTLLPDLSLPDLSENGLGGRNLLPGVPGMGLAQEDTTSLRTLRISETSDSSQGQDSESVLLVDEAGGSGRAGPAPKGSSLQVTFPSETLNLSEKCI
Prostaglandin E2 receptor EP2 subtype (Homo sapiens), sequence (P43116 whole entry): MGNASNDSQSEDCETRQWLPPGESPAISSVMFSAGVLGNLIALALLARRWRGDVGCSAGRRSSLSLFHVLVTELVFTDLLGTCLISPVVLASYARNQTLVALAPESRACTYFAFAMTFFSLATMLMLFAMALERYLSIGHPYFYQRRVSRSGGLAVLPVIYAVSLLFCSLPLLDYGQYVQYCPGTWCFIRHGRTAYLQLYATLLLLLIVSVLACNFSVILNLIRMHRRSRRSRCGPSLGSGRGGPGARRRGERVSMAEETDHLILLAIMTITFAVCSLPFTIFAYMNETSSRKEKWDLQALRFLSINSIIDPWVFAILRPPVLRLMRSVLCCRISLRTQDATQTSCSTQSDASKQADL

On to `O=C(COC[C@H]1CC[C@H](COC(=O)N(c2ccccc2)c2ccc(Cl)cc2)CC1)NCCS(=O)(=O)O`, for which the Drug metabolism entry (in the data set on Plasma [1]; in data set [2]; with Plasma [4]) was “Metabolite_Detected” each time. Besides, the Drug degradation result in [3] is reported as “Metabolite_Notdetected”.
Regarding `O=C(O)COC[C@H]1CC[C@H](COC(=O)N(c2ccccc2)c2ccc(Cl)cc2)CC1`, the inhibition entry with Rattus norvegicus [5] was “Active”. The inhibition result with Rattus norvegicus [6] is “Dose-dependent effect”. For the same compound, the Vd (as a rule, a proportionality between amount in the body and measured concentration, not a real space) in data set [7] is 0.308 L/kg; in [15] it was 10.1 L/kg. This compound registered a fCmax in the data set with Rattus norvegicus [8] of 100 nM. Also, the outcome in data set [9] was Active. Also, the clearance in [10] is 7.12 mL/min/kg; in data set [22] it was 3.37 mL/min/kg; in data set [23], 14.7 mL/min/kg. In addition, the Drug uptake entry (in [11]; in data set [12]; in the data set with Plasma [17]) was “Active” throughout. Moreover, the Drug metabolism result (in the data set on Plasma [13]; in the data set on Plasma [16]; in data set [18]) was “Metabolite_Detected” throughout. Moreover, the result in data set [14] and in data set [20] was inactive. Further, the result in the data set on Rattus norvegicus [19] was Active. For the same compound, the AUC (as a rule, concentration integrated over time) with Rattus norvegicus [21] was determined as 14600 ng·h/mL.
